ChEMBL document CHEMBL1129357, “4-[4-[(2-Hydroxybenzoyl)amino]phenyl]butyric acid as a novel oral delivery agent for recombinant human growth hormone” (1996)

What follows are molecules tested on Rattus norvegicus (assay: Ability to promote absorption of recombinant human growth hormone from gastrointestinal tract in rats by using ELISA assay at a of dose 25 mg/kg, rhGH 1 mg/kg by IC administration). Conditions: not given.
Assay type: functional
Summary of the method: (§1)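 Male Sprague-Dawley rats, 225-250 g, in groups of six or seven, with free access to water for 24 h beforehand. Ketamine 44 mg/kg plus thorazine 1.5 mg/kg given just before dosing. Aqueous delivery agent, adjusted to pH 7.2-7.8, with rhGH, given by oral gavage or intracolonic instillation. Serum rhGH measured by ELISA; peak concentration in ng/mL reported as mean ± SD.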

| SMILES | Peak rhGH [ng/mL] |
| --- | --- |
| O=C(O)CCCc1ccc(NC(=O)c2ccccc2[N+](=O)[O-])cc1 | 14.9 |
| O=C(O)CCCc1ccc(NC(=O)/C=C/c2ccccc2F)cc1 | 7.7 |
| COc1ccccc1/C=C/C(=O)Nc1ccc(CCC(=O)O)cc1 | 61.7 |
| O=C(O)c1ccc(NC(=O)c2ccccc2O)cc1 | 0 |
| O=C(O)CCCc1ccc(NC(=O)CCCCc2ccccc2)cc1 | 8.4 |
| O=C(O)CCc1ccc(NC(=O)c2ccccc2O)cc1 | 37.2 |
| O=C(O)CCCc1ccc(NC(=O)c2ccccc2OC(F)(F)F)cc1 | 56.8 |
| O=C(O)CCc1ccc(NC(=O)c2ccccc2[N+](=O)[O-])cc1 | 17.6 |
| O=C(O)CCCc1ccc(NC(=O)CCCC2CCCCC2)cc1 | 26 |
| O=C(O)c1ccc(NS(=O)(=O)c2ccccc2)cc1 | 0 |
| COc1ccc(/C=C/C(=O)Nc2ccc(CCC(=O)O)cc2)cc1 | 5 |
| O=C(O)CCCc1ccc(NC(=O)c2ccccc2C(=O)O)cc1 | 22.3 |
| O=C(O)CCCc1ccc(NC(=O)c2ccc3c(c2)OCO3)cc1 | 0 |
| Cc1cccc(C)c1C(=O)Nc1ccc(CCCC(=O)O)cc1 | 7.7 |
| O=C(O)CCCc1ccc(NC(=O)c2c(O)cccc2O)cc1 | 20.9 |
| O=C(O)CCCc1ccc(NC(=O)CCC(=O)c2ccccc2)cc1 | 0.6 |
| COc1ccccc1C(=O)Nc1ccc(CCCC(=O)O)cc1 | 17.8 |
| O=C(O)CCCc1ccc(NC(=O)C(O)C(O)c2ccccc2)cc1 (configuration not stated) | 2.5 |
| O=C(O)Cc1ccc(NC(=O)c2ccccc2O)cc1 | 5.6 |
| O=C(O)CCCc1ccc(NC(=O)Cc2ccccc2F)cc1 | 7.3 |
| CN(C)c1cccc(C(=O)Nc2ccc(CCCC(=O)O)cc2)c1 | 50.7 |
| O=C(O)c1ccc(NC(=O)c2ccc(F)cc2)cc1 | 2.2 |
| O=C(O)CCCc1ccc(NC(=O)c2cccc([N+](=O)[O-])c2)cc1 | 33.5 |
| COc1cccc(O)c1C(=O)Nc1ccc(CCC(=O)O)cc1 | 9.3 |
| O=C(O)CCCc1ccc(NC(=O)CCOc2ccccc2)cc1 | 44.1 |
| O=C(O)CCCc1ccc(NCc2ccccc2O)cc1 | 32.5 |

Each molecule was assayed on Rattus norvegicus (assay: Ability to promote absorption of recombinant human growth hormone (rhGH) from the gastrointestinal tract in rats by using ELISA assay. (Compound dose 300 mg/kg, rhGH 6 mg/kg by OG administration)). Conditions: not given.
Assay type: functional
Summary of the method: as §1

| SMILES | Peak rhGH [ng/mL] |
| --- | --- |
| O=C(O)CCCc1ccc(NC(=O)c2ccccc2)cc1 | 5.4 |

The molecules below were run on Rattus norvegicus (assay: Ability to promote absorption of recombinant human growth hormone (rhGH) from the gastrointestinal tract in rats by using ELISA assay. (Compound at a of dose 250 mg/kg, rhGH 6 mg/kg by OG administration)). Conditions: not given.
Assay type: functional
Summary of the method: as §1

| SMILES | Peak rhGH [ng/mL] |
| --- | --- |
| O=C(O)CCCc1ccc(NS(=O)(=O)c2ccccc2)cc1 | 2.6 |

The molecules below were run on Rattus norvegicus (assay: Ability to promote absorption of recombinant human growth hormone from the gastrointestinal tract in rats by using ELISA assay. (Compound dose 300 mg/kg, rhGH 6 mg/kg by OG administration)). Conditions: not given.
Assay type: functional
Summary of the method: as §1

| SMILES | Peak rhGH [ng/mL] |
| --- | --- |
| CC(C(=O)Nc1ccc(CCCC(=O)O)cc1)c1ccccc1 (configuration not stated) | 2.3 |
| O=C(O)CCCc1ccc(NC(=O)c2ccccc2F)cc1 | 43.4 |
| O=C(O)CCCc1ccc(NC(=O)CCc2ccccc2)cc1 | 12.8 |
| O=C(O)CCCc1ccc(NC(=O)Cc2ccccc2)cc1 | 8.1 |
| O=C(O)CCCc1ccc(NC(=O)c2ccc(F)cc2)cc1 | 2.8 |
| O=C(O)Cc1ccc(NC(=O)CC2CCCCC2)cc1 | 15.7 |
| COc1ccc(C(=O)Nc2ccc(CCCC(=O)O)cc2)cc1 | 0 |
| O=C(O)CCCc1ccc(NC(=O)CCCc2ccccc2)cc1 | 17.9 |
| O=C(O)CCCc1ccc(NC(=O)Cc2ccccc2O)cc1 | 0 |
| O=C(O)CCCc1ccc(NC(=O)c2ccccc2O)cc1 | 49.7 |
| O=C(O)Cc1ccc(NC(=O)Cc2ccccc2)cc1 | 9 |
| O=C(O)c1ccc(NC(=O)c2ccc(F)cc2)cc1 | 1 |
| O=C(O)Cc1ccc(NC(=O)CCc2ccccc2)cc1 | 12.6 |
| CCC(C(=O)Nc1ccc(CCCC(=O)O)cc1)c1ccccc1 (configuration not stated) | 5.9 |

What follows are molecules tested on Rattus norvegicus (assay: Ability to promote absorption of recombinant human growth hormone from the gastrointestinal tract in rats by using ELISA assay. (Compound dose 200 mg/kg, rhGH 6 mg/kg by OG administration)). Conditions: not given.
Assay type: functional
Summary of the method: as §1

| SMILES | Peak rhGH [ng/mL] |
| --- | --- |
| O=C(O)CCCc1ccc(NCc2ccccc2)cc1 | 20.4 |
| O=C(O)CCCc1ccc(NC(=O)c2ccc(O)cc2O)cc1 | 16.9 |
| O=C(O)CCCc1ccc(NC(=O)C2CCCCC2C(=O)O)cc1 (configuration not stated) | 0 |
| CC(C)Cc1ccc(CC(=O)Nc2ccc(CCCC(=O)O)cc2)cc1 | 7.8 |

These molecules were tested on Rattus norvegicus (assay: Ability to promote absorption of recombinant human growth hormone from the gastrointestinal tract in rats by using ELISA assay. (Compound dose 400 mg/kg, rhGH 6 mg/kg by OG administration)). Conditions: not given.
Assay type: functional
Summary of the method: as §1

| SMILES | Peak rhGH [ng/mL] |
| --- | --- |
| O=C(O)CCCc1ccc(NC(=O)c2ccc(-c3ccccc3)c(-c3ccccc3)c2)cc1 | 28.2 |
| CC1CCC(C(=O)Nc2ccc(C(=O)O)cc2)CC1 (configuration not stated) | 0 |
| O=C(O)CCCc1ccc(NC(=O)C2CCCCCC2)cc1 | 92.8 |
| CCC(C(=O)Nc1ccc(CCCC(=O)O)cc1)C1CCCCC1 (configuration not stated) | 0.5 |
| CC1CCC(C(=O)Nc2ccc(CCCC(=O)O)cc2)CC1 (configuration not stated) | 41.6 |
| O=C(O)/C=C/c1ccc(NC(=O)c2ccccc2)cc1 | 6.5 |
| O=C(O)CCCc1ccc(NC(=O)/C=C/c2ccccc2)cc1 | 49.7 |
| O=C(O)CCCc1ccc(NC(=O)/C=C/c2c(F)c(F)c(F)c(F)c2F)cc1 | 49.7 |

These molecules were tested on Rattus norvegicus (assay: Ability to promote absorption of recombinant human growth hormone from the gastrointestinal tract in rats by using ELISA assay. (Compound dose 500 mg/kg, rhGH 6 mg/kg by OG administration)). Conditions: not given.
Assay type: functional
Summary of the method: as §1

| SMILES | Peak rhGH [ng/mL] |
| --- | --- |
| O=C(O)CCCc1ccc(NS(=O)(=O)c2ccccc2)cc1 | 28 |
| O=C(O)CCCc1ccc(NC(=O)c2cccc(-c3ccccc3)c2-c2ccccc2)cc1 | 5.9 |
| O=C(O)CCCc1ccc(NC(=O)c2ccc(-c3ccccc3)cc2)cc1 | 39.9 |
| O=C(CCCC1CCCCC1)Nc1ccc(C(=O)O)cc1 | 29.3 |
| O=C(O)Cc1ccc(NS(=O)(=O)c2ccccc2)cc1 | 0 |
| O=C(Cc1ccccc1)Nc1ccc(C(=O)O)cc1 | 0 |
| O=C(CCCc1ccccc1)Nc1ccc(C(=O)O)cc1 | 11.9 |
| O=C(CC1CCCCC1)Nc1ccc(C(=O)O)cc1 | 0 |
| O=C(O)c1ccc(NS(=O)(=O)c2ccccc2)cc1 | 13.7 |
| O=C(CCc1ccccc1)Nc1ccc(C(=O)O)cc1 | 3.3 |
| O=C(O)CCCc1ccc(NC(=O)C2CCCCC2)cc1 | 63.8 |
| O=C(O)CCCc1ccc(NC(=O)CC2CCCCC2)cc1 | 24.2 |

Each molecule was assayed on Rattus norvegicus (assay: Ability to promote absorption of recombinant human growth hormone from gastrointestinal tract in rats by using ELISA assay. (Compound dose 500 mg/kg, rhGH 6 mg/kg by OG administration)). Conditions: not given.
Assay type: functional
Summary of the method: as §1

| SMILES | Peak rhGH [ng/mL] |
| --- | --- |
| O=C(O)CCCc1ccc(NC(=O)c2ccccc2)cc1 | 21.7 |

What follows are molecules tested on Rattus norvegicus (assay: Ability to promote absorption of recombinant human growth hormone from the gastrointestinal tract in rats by using ELISA assay at a of dose 25 mg/kg, rhGH 1 mg/kg by IC administration). Conditions: not given.
Assay type: functional
Summary of the method: as §1

| SMILES | Peak rhGH [ng/mL] |
| --- | --- |
| O=C(O)CCCc1ccc(NC(=O)c2ccccc2F)cc1 | 20.8 |
| O=C(O)CCCc1ccc(NC(=O)c2ccccc2)cc1 | 17.5 |
| O=C(O)CCCc1ccc(NC(=O)c2ccccc2Cl)cc1 | 52.2 |
| COc1ccccc1/C=C/C(=O)Nc1ccc(C(=O)O)cc1 | 30.4 |
| Cc1ccccc1C(=O)Nc1ccc(CCCC(=O)O)cc1 | 9.08 |
| Cc1ccccc1/C=C/C(=O)Nc1ccc(CCCC(=O)O)cc1 | 16.4 |
| O=C(O)CCCc1ccc(NC(=O)c2ccccc2O)cc1 | 64.7 |
| O=C(O)CCCc1ccc(NC(=O)c2cccc(C(F)(F)F)c2)cc1 | 17.6 |
| O=C(O)CCCc1ccc(NC(=O)c2cccc(Cl)c2)cc1 | 0 |

What follows are molecules tested on Rattus norvegicus (assay: Ability to promote absorption of recombinant human growth hormone from the gastrointestinal tract in rats by using ELISA assay. (Compound dose 25 mg/kg, rhGH 6 mg/kg by OG administration)). Conditions: in the assay text read “rhGH 1 mg/kg by IC administration” for “rhGH 6 mg/kg by OG administration”.
Assay type: functional
Summary of the method: as §1

| SMILES | Peak rhGH [ng/mL] |
| --- | --- |
| COc1ccccc1/C=C/C(=O)Nc1ccc(CCCC(=O)O)cc1 | 32.9 |
